Experimental data taken from ChEMBL document CHEMBL1268967, “Synthesis and biological evaluation of furoxan-based nitric oxide-releasing derivatives of glycyrrhetinic acid as anti-hepatocellular carcinoma agents” (Bioorg Med Chem Lett, 2010).
Activity calls are given as the source filed them. The rule behind the calls is not given here.

What was measured:
HepG2 [1] = test: Antiproliferative activity against human HepG2 cells after 24 hrs by MTT assay; assay type: functional, cell-based; settings: HepG2, 24 h
Method in brief: (§1)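 Cells grown in DMEM with 10% heat-inactivated fetal calf serum at 37 °C, 5% CO2; 3 × 10^5 cells/well plated overnight, then exposed in triplicate to a range of concentrations for 24 h. MTT (5 mg/mL) was added for the final 4 h, formazan dissolved in DMSO, absorbance at 570 nm. IC50 is the mean of dose–response curves from at least three independent experiments.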

Bel-7402 [2] = test: Antiproliferative activity against human Bel7402 cells after 24 hrs by MTT assay; assay type: functional, cell-based; settings: Bel-7402, 24 h; method in brief: as §1
[3] = Antiproliferative activity against human L02 cells at 10 uM after 24 hrs by MTT assay; assay type: cell-based; settings: for Activity: l02, 24 h, 10 µM; for inhibition at 24 h, 10 µM: L02 cells
Method in brief: (§2)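 Cells cultured in DMEM with 10% heat-inactivated fetal calf serum at 37 °C, 5% CO2, plated overnight and then exposed to 10 µM compound for 24 h. MTT was added for the last 4 h, formazan dissolved in DMSO and read at 570 nm. Values are mean % cytotoxicity ± SD from three separate experiments.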

Bel-7402 [4] = test: Antiproliferative activity against human Bel7402 cells at 10 uM after 24 hrs by MTT assay; assay type: functional; settings: for inhibition of growth at 10 µM: Bel-7402, 24 h, read-out: GI; method in brief: as §2
HepG2 [5] = test: Induction of nitric oxide release in human HepG2 cells at 100 uM […] by Griess assay; assay type: functional, cell-based
Bel-7402 [6] = test: Induction of nitric oxide release in human Bel7402 cells at 100 uM […] by Griess assay; assay type: functional, cell-based
[7] = Toxicity in human L02 cells assessed as induction of nitric oxide release at 100 uM […] by Griess assay; assay type: cell-based; settings: l02, 100 µM
Bel-7402 [8] = test: Induction of nitric oxide release in human Bel7402 cells at 5 uM for 24 hrs pretreated with hemoglobin for 1 hr by Griess assay; assay type: functional, cell-based
Method in brief: (§3)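 BEL-7402 cells in 24-well plates were pretreated in triplicate with hemoglobin (0, 1, 5, 10 or 20 µM) for 1 h, then given compound at 5 or 10 µM for 24 h. NO in the cells was measured by Griess assay and reported as mean concentration for each condition.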

Bel-7402 [9] = test: Antiproliferative activity against human Bel7402 cells at 5 uM for 24 hrs pretreated with hemoglobin for 1 hr by MTT assay; assay type: functional, cell-based
Method in brief: (§4)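 BEL-7402 cells in 24-well plates were pretreated in triplicate with hemoglobin (0, 1, 5, 10 or 20 µM) for 1 h as an NO scavenger. Compound was then added at 5 or 10 µM for 24 h and cytotoxicity read by MTT. Data are mean % cytotoxicity for each condition.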

Bel-7402 [10] = test: Induction of nitric oxide release in human Bel7402 cells at 10 uM for 24 hrs pretreated with hemoglobin for 1 hr by Griess assay; assay type: functional, cell-based; method in brief: as §3
Bel-7402 [11] = test: Antiproliferative activity against human Bel7402 cells at 10 uM for 24 hrs pretreated with hemoglobin for 1 hr by MTT assay; assay type: functional, cell-based; method in brief: as §4

Molecule CC(=O)O[C@H]1CC[C@]2(C)[C@H]3C(=O)C=C4[C@@H]5C[C@@](C)(C(=O)NCCOc6no[n+]([O-])c6S(=O)(=O)c6ccccc6)CC[C@]5(C)CC[C@@]4(C)[C@]3(C)CC[C@H]2C1(C)C has an IC50 (HepG2 [1]) of 23.7 µM and an IC50 (Bel-7402 [2]) of 14.2 µM.
For O=S(=O)(c1ccccc1)c1c(OC/C=C/CO)no[n+]1[O-], the Activity [3] was “Toxic” and the “growth inhibition (GI)” value (Bel-7402 [4]) was “Active”.
With O=S(=O)(c1ccccc1)c1c(OCCCO)no[n+]1[O-] the Activity [3] was “Toxic” and the “growth inhibition (GI)” value (Bel-7402 [4]) was “Active”.
In the case of CC(=O)O[C@H]1CC[C@]2(C)[C@H]3C(=O)C=C4[C@@H]5C[C@@](C)(C(=O)OCCOc6no[n+]([O-])c6S(=O)(=O)c6ccccc6)CC[C@]5(C)CC[C@@]4(C)[C@]3(C)CC[C@H]2C1(C)C, the IC50 (HepG2 [1]) is reported as 14.7 µM and the IC50 (Bel-7402 [2]) is reported as 3.84 µM.
With COC(=O)[C@@]1(C)CC[C@]2(C)CC[C@]3(C)C(=CC(=O)[C@@H]4[C@@]5(C)CC[C@H](OC(=O)CCC(=O)OCCOCCOc6no[n+]([O-])c6S(=O)(=O)c6ccccc6)C(C)(C)[C@@H]5CC[C@]43C)[C@@H]2C1 the IC50 (HepG2 [1]) was 15.7 µM and the IC50 (Bel-7402 [2]) was 19.9 µM.
Work on CC(=O)O[C@H]1CC[C@]2(C)[C@H]3C(=O)C=C4[C@@H]5C[C@@](C)(C(=O)OCC#CCOc6no[n+]([O-])c6S(=O)(=O)c6ccccc6)CC[C@]5(C)CC[C@@]4(C)[C@]3(C)CC[C@H]2C1(C)C yielded an IC50 (HepG2 [1]) of 7.5 µM and an IC50 (Bel-7402 [2]) of 15 µM.
With CC1(C)[C@@H](O)CC[C@]2(C)[C@H]3C(=O)C=C4[C@@H]5C[C@@](C)(C(=O)NCC(=O)OCCCCOc6no[n+]([O-])c6S(=O)(=O)c6ccccc6)CC[C@]5(C)CC[C@@]4(C)[C@]3(C)CC[C@@H]12 the inhibition at 24 h, 10 µM [3] was less than 18%, the IC50 (HepG2 [1]) was 6.78 µM and the IC50 (Bel-7402 [2]) was 0.25 µM. The inhibition of growth at 10 µM (Bel-7402 [4]) was greater than 83.5%, the Activity (HepG2 [5]) was “Active” and the Activity (Bel-7402 [6]) was “Active”. The Activity [7] was “Non-toxic”, the “growth inhibition (GI)” value (Bel-7402 [8]) was “inactive” and the Activity (Bel-7402 [9]) was “inactive”. For the same molecule, the “growth inhibition (GI)” value (Bel-7402 [10]) was “inactive” and the Activity (Bel-7402 [11]) was “inactive”.
Molecule CC(=O)O[C@H]1CC[C@]2(C)[C@H]3C(=O)C=C4[C@@H]5C[C@@](C)(C(=O)NCC(=O)OCCOCCOc6no[n+]([O-])c6S(=O)(=O)c6ccccc6)CC[C@]5(C)CC[C@@]4(C)[C@]3(C)CC[C@H]2C1(C)C has an IC50 (HepG2 [1]) of 6.4 µM and an IC50 (Bel-7402 [2]) of 9.47 µM.
COC(=O)[C@@]1(C)CC[C@]2(C)CC[C@]3(C)C(=CC(=O)[C@@H]4[C@@]5(C)CC[C@H](OC(=O)CCC(=O)OCC#CCOc6no[n+]([O-])c6S(=O)(=O)c6ccccc6)C(C)(C)[C@@H]5CC[C@]43C)[C@@H]2C1 gave an IC50 (HepG2 [1]) of 11.6 µM and an IC50 (Bel-7402 [2]) of 13.4 µM.
For CC(O)CCOc1no[n+]([O-])c1S(=O)(=O)c1ccccc1 (centres undefined), the Activity [3] was “Toxic” and the “growth inhibition (GI)” value (Bel-7402 [4]) was “Active”.
With CC1(C)[C@@H](O)CC[C@]2(C)[C@H]3C(=O)C=C4[C@@H]5C[C@@](C)(C(=O)NCC(=O)OCCOc6no[n+]([O-])c6S(=O)(=O)c6ccccc6)CC[C@]5(C)CC[C@@]4(C)[C@]3(C)CC[C@@H]12 the IC50 (HepG2 [1]) was 9.06 µM and the IC50 (Bel-7402 [2]) was 1.38 µM.
In the case of CC(=O)O[C@H]1CC[C@]2(C)[C@H]3C(=O)C=C4[C@@H]5C[C@@](C)(C(=O)OCCOCCOc6no[n+]([O-])c6S(=O)(=O)c6ccccc6)CC[C@]5(C)CC[C@@]4(C)[C@]3(C)CC[C@H]2C1(C)C, the IC50 (HepG2 [1]) is reported as 31.4 µM and the IC50 (Bel-7402 [2]) is reported as 21.4 µM.
With COC(=O)[C@@]1(C)CC[C@]2(C)CC[C@]3(C)C(=CC(=O)[C@@H]4[C@@]5(C)CC[C@H](OC(=O)CCC(=O)NCCOc6no[n+]([O-])c6S(=O)(=O)c6ccccc6)C(C)(C)[C@@H]5CC[C@]43C)[C@@H]2C1 the IC50 (HepG2 [1]) was 2.9 µM and the IC50 (Bel-7402 [2]) was 2.94 µM.
CC(=O)O[C@H]1CC[C@]2(C)[C@H]3C(=O)C=C4[C@@H]5C[C@@](C)(C(=O)OCCCOc6no[n+]([O-])c6S(=O)(=O)c6ccccc6)CC[C@]5(C)CC[C@@]4(C)[C@]3(C)CC[C@H]2C1(C)C showed an IC50 (HepG2 [1]) of 11.5 µM and an IC50 (Bel-7402 [2]) of 15.3 µM.
COC(=O)[C@@]1(C)CC[C@]2(C)CC[C@]3(C)C(=CC(=O)[C@@H]4[C@@]5(C)CC[C@H](OC(=O)CCC(=O)OCCCOc6no[n+]([O-])c6S(=O)(=O)c6ccccc6)C(C)(C)[C@@H]5CC[C@]43C)[C@@H]2C1 gave an IC50 (HepG2 [1]) of 13.4 µM and an IC50 (Bel-7402 [2]) of 9.22 µM.
For O=S(=O)(c1ccccc1)c1c(OCCCCO)no[n+]1[O-], the Activity [3] was “Toxic” and the “growth inhibition (GI)” value (Bel-7402 [4]) was “Active”.
Work on CC1(C)[C@@H](O)CC[C@]2(C)[C@H]3C(=O)C=C4[C@@H]5C[C@@](C)(C(=O)NCCOc6no[n+]([O-])c6S(=O)(=O)c6ccccc6)CC[C@]5(C)CC[C@@]4(C)[C@]3(C)CC[C@@H]12 yielded an IC50 (HepG2 [1]) of 7.4 µM and an IC50 (Bel-7402 [2]) of 2.47 µM.
For O=S(=O)(c1ccccc1)c1c(OCC#CCO)no[n+]1[O-], the Activity [3] was “Toxic” and the “growth inhibition (GI)” value (Bel-7402 [4]) was “Active”.
For CC1(C)[C@@H](O)CC[C@]2(C)[C@H]3C(=O)C=C4[C@@H]5C[C@@](C)(C(=O)NCC(=O)OCCCOc6no[n+]([O-])c6S(=O)(=O)c6ccccc6)CC[C@]5(C)CC[C@@]4(C)[C@]3(C)CC[C@@H]12, the inhibition at 24 h, 10 µM [3] was less than 18%, the IC50 (HepG2 [1]) was 3.79 µM and the IC50 (Bel-7402 [2]) was 0.43 µM. The inhibition of growth at 10 µM (Bel-7402 [4]) was greater than 83.5%, the Activity (HepG2 [5]) was “Active” and the Activity (Bel-7402 [6]) was “Active”. The Activity [7] was “Non-toxic”.
COC(=O)[C@@]1(C)CC[C@]2(C)CC[C@]3(C)C(=CC(=O)[C@@H]4[C@@]5(C)CC[C@H](OC(=O)CCC(=O)OCCOc6no[n+]([O-])c6S(=O)(=O)c6ccccc6)C(C)(C)[C@@H]5CC[C@]43C)[C@@H]2C1 gave an IC50 (HepG2 [1]) of 18.2 µM and an IC50 (Bel-7402 [2]) of 7.85 µM.
Molecule CC1(C)[C@@H](O)CC[C@]2(C)[C@H]3C(=O)C=C4[C@@H]5C[C@@](C)(C(=O)NCC(=O)OCC#CCOc6no[n+]([O-])c6S(=O)(=O)c6ccccc6)CC[C@]5(C)CC[C@@]4(C)[C@]3(C)CC[C@@H]12 has an inhibition at 24 h, 10 µM [3] of less than 18%, an IC50 (HepG2 [1]) of 3.39 µM and an IC50 (Bel-7402 [2]) of 0.84 µM. For the same molecule, the inhibition of growth at 10 µM (Bel-7402 [4]) was greater than 83.5%, the Activity (HepG2 [5]) was “Active” and the Activity (Bel-7402 [6]) was “Active”. The Activity [7] was “Non-toxic”.
COc1cccc2c1C(=O)c1c(O)c3c(c(O)c1C2=O)C[C@@](O)(C(=O)CO)C[C@@H]3O[C@H]1C[C@H](N)[C@H](O)[C@H](C)O1 [DOXORUBICIN] showed an IC50 (HepG2 [1]) of 2.03 µM and an IC50 (Bel-7402 [2]) of 0.9 µM.
With CC1(C)[C@@H](O)CC[C@]2(C)[C@H]3C(=O)C=C4[C@@H]5C[C@@](C)(C(=O)NCC(=O)OCCOCCOc6no[n+]([O-])c6S(=O)(=O)c6ccccc6)CC[C@]5(C)CC[C@@]4(C)[C@]3(C)CC[C@@H]12 the IC50 (HepG2 [1]) was 5.18 µM and the IC50 (Bel-7402 [2]) was 3.78 µM.
For COC(=O)[C@@]1(C)CC[C@]2(C)CC[C@]3(C)C(=CC(=O)[C@@H]4[C@@]5(C)CC[C@H](OC(=O)CCC(=O)OCCCCOc6no[n+]([O-])c6S(=O)(=O)c6ccccc6)C(C)(C)[C@@H]5CC[C@]43C)[C@@H]2C1, the IC50 (HepG2 [1]) was 36.5 µM and the IC50 (Bel-7402 [2]) was 8.2 µM.
In the case of CC1(C)[C@@H](O)CC[C@]2(C)[C@H]3C(=O)C=C4[C@@H]5C[C@@](C)(C(=O)O)CC[C@]5(C)CC[C@@]4(C)[C@]3(C)CC[C@@H]12 [ENOXOLONE], the IC50 (HepG2 [1]) is reported as greater than 50 µM and the IC50 (Bel-7402 [2]) is reported as greater than 50 µM.
